According to ChEMBL document CHEMBL1152772, “Orally bioavailable antagonists of inhibitor of apoptosis proteins based on an azabicyclooctane scaffold” (J Med Chem, 2009):
Calls of active or inactive are those of the source.

Legend:
[1] = biological target: E3 ubiquitin-protein ligase XIAP (Homo sapiens, UniProt P98170); experiment: Binding affinity to XIAP-BIR3 domain by fluorescence polarization competitive assay
[2] = Binding affinity to MLXBIR3SG domain by fluorescence polarization competitive assay
MDA-MB-231 [3] = experiment: Cytotoxicity against human MDA-MB-231 cells assessed as cell viability after 3 to 4 days
HMEC [4] = experiment: Cytotoxicity against HMEC cells assessed as cell viability after 3 to 4 days; details: Homo sapiens
MDA-MB-231 [5] = experiment: Induction of apoptosis in human MDA-MB-231 cells assessed as caspase 3/7 activation after 3 to 24 hrs
BT-549 = experiment: Induction of apoptosis in human BT549 cells assessed as caspase 3/7 activation after 3 to 24 hrs
HMEC [6] = experiment: Induction of apoptosis in HMEC cells assessed as caspase 3/7 activation after 3 to 24 hrs; details: Homo sapiens
[7] = Cmax in mouse at 25 mg/kg, po; type: ADME, organism-based; design: dose 25 mg/kg, route oral; details: in vivo
[8] = AUC in mouse at 25 mg/kg, po; type: ADME, organism-based; design: dose 25 mg/kg, route oral; details: plasma
[9] = Half life in mouse at 25 mg/kg, po; type: ADME, organism-based; design: dose 25 mg/kg, route oral; details: in vivo
MDA-MB-231 [10] = experiment: Antitumor activity against human MDA-MB-231 cells xenografted in mouse assessed as increase in median time for tumor progression at 50 mg/kg/day, po; type: functional, organism-based
Procedure, shortened: (§1)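 Female 8-week-old C.B-17 SCID.bg mice inoculated subcutaneously in the upper right flank with 1 × 10⁷ GFP-expressing MDA-MB-231-X1.1 cells. Once-daily oral gavage of vehicle or compound at 50 (mg/kg)/day began at tumors of ~200 mm³ (~1.5 weeks after inoculation), n = 14 per group. Caliper tumor volume V = 0.5ab². Progression defined as a 6-fold volume increase from day 0; body weight monitored.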

Mus musculus = experiment: Toxicity in mouse bearing human MDA-MB-231 cells assessed as change in body weight at 50 mg/kg/day, po; type: organism-based; design: route oral; details: in vivo; procedure, shortened: as §1
MDA-MB-231 [11] = experiment: Induction of cIAP1 degradation in human MDA-MB-231 cells after 1 hr by Western blot; type: functional, cell-based
Procedure, shortened: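 MDA-MB-231 cells treated 1 h with a range of compound concentrations. Western blot probed with goat anti-c-IAP1, with mouse monoclonal anti-β-tubulin as loading control.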

Sequence of E3 ubiquitin-protein ligase XIAP (P98170 whole entry, the tested form may be a part): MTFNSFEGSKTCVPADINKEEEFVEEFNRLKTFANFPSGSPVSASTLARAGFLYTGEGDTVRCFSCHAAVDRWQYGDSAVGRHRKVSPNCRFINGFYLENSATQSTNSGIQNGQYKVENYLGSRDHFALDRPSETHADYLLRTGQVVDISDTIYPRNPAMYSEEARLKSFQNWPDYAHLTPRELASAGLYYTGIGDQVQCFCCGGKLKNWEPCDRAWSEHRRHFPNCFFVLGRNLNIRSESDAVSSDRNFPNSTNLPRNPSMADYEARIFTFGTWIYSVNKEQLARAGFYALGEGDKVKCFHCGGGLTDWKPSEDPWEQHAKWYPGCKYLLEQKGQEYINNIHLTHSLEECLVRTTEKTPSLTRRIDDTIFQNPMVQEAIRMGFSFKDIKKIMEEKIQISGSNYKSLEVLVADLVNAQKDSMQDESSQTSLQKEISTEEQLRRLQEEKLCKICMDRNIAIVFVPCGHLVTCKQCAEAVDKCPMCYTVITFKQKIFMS

Compound: CN[C@@H](C)C(=O)N[C@H](C(=O)N1CC[C@H]2CC[C@H](NC(=O)C3COc4ccccc43)[C@H]21)C(C)(C)C (some centres undefined)
- Ki [1]: 1.3 µM
- Ki [2]: 1.5 µM

Compound: CN[C@@H](C)C(=O)N[C@H](C(=O)N1CC[C@H]2CC[C@H](NC(=O)c3ccc(C)c4ccccc34)[C@H]21)C(C)(C)C
- Ki [1]: 0.19 µM
- Ki [2]: 0.063 µM
- EC50 (MDA-MB-231 [3]): 3.12 µM
- EC50 (HMEC [4]): > 10 µM
- EC50 (MDA-MB-231 [5]): 1.58 µM
- EC50 (BT-549): 1.45 µM
- EC50 (HMEC [6]): > 10 µM

Compound: CN[C@@H](C)C(=O)N[C@H](C(=O)N1CC[C@H]2CC[C@H](NC(=O)c3ccc4[nH]nnc4c3)[C@H]21)C(C)(C)C
- Ki [1]: 1.5 µM
- Ki [2]: 0.26 µM

Compound: CN[C@@H](C)C(=O)N[C@H](C(=O)N1CC[C@H]2CC[C@H](NC(=O)c3ccc4c(c3)OCO4)[C@H]21)C(C)(C)C
- Ki [1]: 1.8 µM
- Ki [2]: 1.3 µM

Compound: CN[C@@H](C)C(=O)N[C@H](C(=O)N1CC[C@H]2CC[C@H](NC(=O)c3csc4ccccc34)[C@H]21)C(C)(C)C
- Ki [1]: 0.16 µM
- Ki [2]: 0.11 µM

Compound: CN[C@@H](C)C(=O)N[C@H](C(=O)N1CC[C@H]2CC[C@H](NC(=O)c3cccc4ccccc34)[C@H]21)C(C)(C)C
- EC50 (MDA-MB-231 [3]): 0.98 µM
- EC50 (HMEC [4]): > 10 µM
- EC50 (MDA-MB-231 [5]): 0.49 µM
- EC50 (BT-549): 0.47 µM
- EC50 (HMEC [6]): > 10 µM
- Cmax [7]: 3.6 µM
- AUC [8]: 5 µM·h
- half-life [9]: 1.3 h
- Activity (MDA-MB-231 [10]): Active
- Activity (Mus musculus): Non-toxic
- Activity (MDA-MB-231 [11]): Active

Compound: CN[C@@H](C)C(=O)N[C@H](C(=O)N1CC[C@H]2CC[C@H](NC(=O)C(c3ccccc3)c3ccccc3)[C@H]21)C(C)(C)C
- EC50 (MDA-MB-231 [3]): 9.64 µM
- EC50 (HMEC [4]): > 10 µM
- EC50 (MDA-MB-231 [5]): 3.59 µM
- EC50 (BT-549): 1.81 µM
- EC50 (HMEC [6]): > 10 µM
- Cmax [7]: 5 µM
- AUC [8]: 16 µM·h
- half-life [9]: 1.5 h

Compound: CN[C@@H](C)C(=O)N[C@H](C(=O)N1CC[C@H]2CC[C@H](NC(=O)c3ccc4ccccc4c3)[C@H]21)C(C)(C)C
- EC50 (MDA-MB-231 [3]): 3.29 µM
- EC50 (HMEC [4]): > 10 µM
- EC50 (MDA-MB-231 [5]): 1.32 µM
- EC50 (BT-549): 0.19 µM
- EC50 (HMEC [6]): > 10 µM

Compound: CN[C@@H](C)C(=O)N[C@H](C(=O)N1CC[C@H]2CC[C@H](NC(=O)c3c(OC)ccc4ccccc34)[C@H]21)C(C)(C)C
- Ki [1]: 0.11 µM
- Ki [2]: 0.11 µM

Compound: CN[C@@H](C)C(=O)N[C@H](C(=O)N1CC[C@H]2CC[C@H](NC(=O)c3coc4ccccc34)[C@H]21)C(C)(C)C
- Ki [1]: 0.64 µM
- Ki [2]: 0.44 µM

Compound: CN[C@@H](C)C(=O)N[C@H](C(=O)N1CC[C@H]2CC[C@H](NC(=O)c3ccc(F)c4ccccc34)[C@H]21)C(C)(C)C
- EC50 (MDA-MB-231 [3]): 10.2 µM
- EC50 (HMEC [4]): > 10 µM
- EC50 (MDA-MB-231 [5]): 4.45 µM
- EC50 (BT-549): 4.07 µM
- EC50 (HMEC [6]): > 10 µM

Compound: CN[C@@H](C)C(=O)N[C@H](C(=O)N1CCC[C@H]1CNC(=O)C(c1ccccc1)c1ccccc1)C(C)(C)C
- Ki [1]: 3 µM
- Ki [2]: 0.29 µM

Compound: CN[C@@H](C)C(=O)N[C@H](C(=O)N1CC[C@H]2CC[C@H](NC(=O)N3CCc4ccccc43)[C@H]21)C(C)(C)C
- Ki [1]: 1.5 µM
- Ki [2]: 1.9 µM

Compound: CN[C@@H](C)C(=O)N[C@H](C(=O)N1CCC[C@H]1CNC(=O)c1cccc2ccccc12)C(C)(C)C
- Ki [1]: 1.6 µM
- Ki [2]: 0.78 µM
